In publication PMC2888972 (Molecular cancer therapeutics, 2009):

How the values were obtained:
mouse embryos = details: animal models; cited from earlier work
TA100 = assay: Bacterial mutation
HK-2 normal = assay: Growth inhibition assay; format: cell-based, human; details: 48 h
In short: (§1)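 Stock is 0.01 mol/L in DMSO, kept at −20°C under subdued light. Cells get 1–12.5 µmol/L or equal-volume DMSO, in triplicate, for 48 h. Growth index is mean treated OD over mean control OD, plotted against concentration. Maximal inhibition comes by nonlinear regression from plots of 2–3 independent experiments.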

786-O cancer = assay: Growth inhibition assay; format: cell-based, human; details: 48 h, 1 to 12.5 µmol/L
In short: as §1

WP2 uvrA = assay: Bacterial mutation
Caki-1 cancer cell line = assay: Apoptosis assay; format: cell-based, human; details: 10 µmol/L SHetA2, Annexin-V-FITC/PI
[1] = animal models; cited from earlier work
TA1535 = assay: Bacterial mutation
[2] = system: NF-κB transcriptional activity; assay: NF-κB luciferase reporter assay in Caki-1; format: cell-based, human
[3] = system: A498 cancer cell line xenograft; assay: A498 xenograft model; format: in vivo; details: 20, 40, or 60 mg/kg/day; data not shown
five bacterial strains = assay: Bacterial mutation
RTC91696 normal = assay: Growth inhibition assay; format: cell-based, human; details: 48 h
Caki-1 cancer [4] = assay: Growth inhibition assay; format: cell-based, human
In short: as §1

Cyclin D1 = assay: Western blot, Cyclin D1; format: cell-based, human; details: SHetA2 treatment
In short: (§2)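 Lysis is in CytoBuster with protease inhibitor cocktail. 100 µg protein is resolved by SDS-PAGE and blotted to nitrocellulose. Blots are probed with mouse monoclonals (Cyclin D1, PARP-1, Caspase 3), then HRP secondary with luminol detection. Stripped blots are reprobed for β-actin or GAPDH as loading control. Solvent-only DMSO cultures serve as control.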

[5] = system: RTC 91696 normal cultures; assay: Apoptosis assay; format: cell-based, human; details: maximum 72-hour treatment time and 12.5-µmol/L concentration
In short: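 Floating cells from the medium are pooled with trypsinised adherent cells, pelleted, and stained with Annexin-V-FITC and PI (Vybrant kit #3). Flow cytometry uses 488 nm excitation and 530/575 nm emission. Cultures are at passage 3, in MEMα with EGF 10 ng/mL, hydrocortisone 5 µg/mL, insulin/transferrin/selenous acid 6.35 µg/mL each, 10% FBS and pen/strep. The apoptotic-quadrant percentage comes from four replicate experiments.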

PARP-1 and Caspase 3 = assay: Western blot, PARP-1 and Caspase 3 cleavage; format: cell-based, human; details: Caki-1 cultures, 10 µmol/L
In short: as §2

Caki-1 cancer [6] = assay: Cell cycle analysis; format: cell-based, human; details: 10 µmol/L, 24 h
TA98 = assay: Bacterial mutation
normal HK-2 cell lines = assay: Cell cycle analysis; format: cell-based, human; details: 10 µmol/L, 24 h
E-Cadherin mRNA = assay: Real-time rtPCR of E-Cadherin in Caki-1 cultures; format: cell-based, human
In short: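 RNA comes from frozen cell pellets (RNeasy). TaqMan real-time PCR for E-Cadherin and 18S is run in triplicate reactions. Expression is normalised to 18S by ΔΔCt and set relative to solvent-only control cultures at each dose or time point. Three independent experiments.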

[7] = system: livers of SHetA2-treated mice; details: previous xenograft model; cited from earlier work
TA1537 = assay: Bacterial mutation
[8] = system: Caki-1 renal cancer xenografts; assay: Caki-1 renal cancer xenograft; details: for tumor-related deaths: 4 in untreated control group
[9] = 1.58 µg/plate (0.004 µmol/L), +S9
[10] = 1.58 µg/plate (0.004 µmol/L), −S9
[11] = 5.0 µg/plate (0.012 µmol/L), +S9
[12] = 15.8 µg/plate (0.039 µmol/L), +S9
[13] = Homo sapiens, read-out: potency (EC50, concentration needed to induce half maximal efficacy)
[14] = 50 µg/plate (0.125 µmol/L), +S9
[15] = 50 µg/plate (0.125 µmol/L), −S9
[16] = 158 µg/plate (0.393 µmol/L), +S9
[17] = 158 µg/plate (0.393 µmol/L), −S9
[18] = 500 µg/plate (1.245 µmol/L), +S9
[19] = 500 µg/plate (1.245 µmol/L), −S9
[20] = 1581 µg/plate (3.937 µmol/L), +S9
[21] = 1581 µg/plate (3.937 µmol/L), −S9
[22] = 5000 µg/plate (12.452 µmol/L), +S9
[23] = 5000 µg/plate (12.452 µmol/L), −S9

CC1(C)CC(C)(C)c2cc(NC(=S)Nc3ccc([N+](=O)[O-])cc3)ccc2S1 [SHetA2]
teratogenicity (mouse embryos): did not induce skin irritancy or teratogenicity
number of revertant colonies, Mean (TA100; [9]): 136
number of revertant colonies, Mean (TA100; [10]): 136
number of revertant colonies, Mean (TA100; [11]): 124
number of revertant colonies, Mean (TA100; [12]): 171
efficacy (maximum growth inhibition observed) (HK-2 normal; HK-2 normal, 1 to 12.5 µmol/L): 51.02% ± 7.07%
EC50 (HK-2 normal; [13]): 4.5 ± 0.28 µM
efficacy (maximum growth inhibition observed) (786-O cancer): 72.00% ± 5.06%
number of revertant colonies, Mean (WP2 uvrA; [14]): 27
number of revertant colonies, Mean (WP2 uvrA; [15]): 17
number of revertant colonies, Mean (WP2 uvrA; [16]): 18
number of revertant colonies, Mean (WP2 uvrA; [17]): 14
number of revertant colonies, Mean (WP2 uvrA; [18]): 22
number of revertant colonies, Mean (WP2 uvrA; [19]): 18
number of revertant colonies, Mean (WP2 uvrA; [20]): 17
number of revertant colonies, Mean (WP2 uvrA; [21]): 10
number of revertant colonies, Mean (WP2 uvrA; [22]): 13
number of revertant colonies, Mean (WP2 uvrA; [23]): 12
percentage of cells in the quadrant corresponding to apoptosis (Caki-1 cancer cell line): increased the percentage of Caki-1 cancer cells
skin irritancy [1]: did not induce skin irritancy or teratogenicity
number of revertant colonies, Mean (TA1535; [14]): 15
number of revertant colonies, Mean (TA1535; [15]): 19
number of revertant colonies, Mean (TA1535; [16]): 20
number of revertant colonies, Mean (TA1535; [17]): 26
number of revertant colonies, Mean (TA1535; [18]): 22
number of revertant colonies, Mean (TA1535; [19]): 18
number of revertant colonies, Mean (TA1535; [20]): 19
number of revertant colonies, Mean (TA1535; [21]): 21
number of revertant colonies, Mean (TA1535; [22]): 22
number of revertant colonies, Mean (TA1535; [23]): 16
time to inhibition of NF-κB activity ([2]; 10 µmol/L SHetA2): ≤ 30 min
tumor necrosis factor α induced NF-κB transcriptional activity ([2]; 10 µmol/L SHetA2, 20 ng/mL TNFα, 4 or 8 h): significantly inhibited
sensitivity of A498 xenograft [3]: did not exhibit significant sensitivity
mutagenicity of metabolites (number of revertant colonies) (five bacterial strains; preincubation with S9 microsomal fractions): no effect on the number of revertant colonies
mutagenicity (increase in revertant colony counts) (five bacterial strains; without S9): neither SHetA2 nor SHetA3 induced substantial increases in the revertant colony counts
EC50 (RTC91696 normal; [13]): 4.57 ± 0.49 µM
efficacy (maximum growth inhibition observed) (RTC91696 normal; RTC91696 normal, 1 to 12.5 µmol/L, single experiments): 36.84% ± 6.80%
efficacy (maximum growth inhibition observed) (Caki-1 cancer [4]; Caki-1 cancer, 48 h, 1 to 12.5 µmol/L): 84.40% ± 3.86%
EC50 (Caki-1 cancer [4]; Homo sapiens, CAKI-1, 48 h, read-out: potency (EC50, concentration needed to induce half maximal efficacy)): 4.93 ± 0.22 µM
time to decreased expression of Cyclin D1 (Cyclin D1): ≤ 1 h
induction of apoptosis in normal cells [5]: did not induce apoptosis
time to cleavage of PARP-1 and Caspase 3 (PARP-1 and Caspase 3): ≤ 16 h
percentages of cells in the G0-G1 phase of the cell cycle (Caki-1 cancer [6]): increased the percentages of cells in the G0-G1 phase
number of revertant colonies, Mean (TA98; [9]): 48
number of revertant colonies, Mean (TA98; [10]): 16
number of revertant colonies, Mean (TA98; [11]): 45
number of revertant colonies, Mean (TA98; [12]): 52
number of revertant colonies, Mean (TA98; [14]): 49
number of revertant colonies, Mean (TA98; [16]): 12
percentages of cells in the G0-G1 phase of the cell cycle (normal HK-2 cell lines): increased the percentages of cells in the G0-G1 phase
time to upregulation of E-Cadherin mRNA (E-Cadherin mRNA): ≤ 1 h
induction of E-Cadherin steady-state mRNA (E-Cadherin mRNA; 4 hours of treatment): 20 fold
induction of E-Cadherin steady-state mRNA (E-Cadherin mRNA; 24 hours of treatment): 60 fold
liver damage (necrosis, fatty changes, inflammation in portal tracts) [7]: no liver damage
number of revertant colonies, Mean (TA1537; [9]): 23
number of revertant colonies, Mean (TA1537; [10]): 9
number of revertant colonies, Mean (TA1537; [11]): 21
number of revertant colonies, Mean (TA1537; [12]): 21
tumor-related deaths ([8]; 20 mg/kg/day oral): 3
tumor-related deaths ([8]; 40 mg/kg/day oral): 6
maximal growth inhibition of xenograft tumors ([8]; 60 mg/kg/day oral for 30 days, day 34 (23rd day of treatment)): 36%
tumor-related deaths ([8]; 60 mg/kg/day oral): 6
body weight of the animals compared with the control group ([8]; 20, 40, 60 mg/kg/day oral for 30 days): None of the treatment concentrations altered the body weight
reduction of xenograft tumor sizes ([8]; 20 and 40 mg/kg/day oral for 30 days): not statistically significant
